Measurements reported in ChEMBL document CHEMBL3804769, “Antibacterial Diamines Targeting Bacterial Membranes” (J Med Chem, 2016).
The source made the active and inactive calls. No cut-off for these calls is given here.

What was measured:
Staphylococcus aureus [1] = assay: Antibacterial activity against Staphylococcus aureus RN4220 ATCC 35556 incubated overnight by microbroth dilution method; format: functional
Procedure, shortened: (§1)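 Bacteria grown in LB medium. CLSI microbroth dilution in 96-well plates, overnight at 37 °C without shaking. MIC99 taken as the lowest concentration giving complete growth inhibition. Three independent determinations, reported as mean ± SD.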

Escherichia coli = assay: Antibacterial activity against Escherichia coli ANS1 incubated overnight by microbroth dilution method; format: functional; procedure, shortened: as §1
Staphylococcus aureus [2] = assay: Antibacterial activity against methicillin-resistant Staphylococcus aureus clinical isolate 10082B SPA type 1 after 24 hrs by microbroth dilution method; format: functional
Procedure, shortened: (§2)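 MRSA isolates from ICU surfaces, stored at −80 °C and grown in Mueller-Hinton broth. Overnight cultures diluted and added to serially diluted compound at ~10⁵ CFU/mL, broth microdilution. Plates incubated 24 h at 37 °C, growth read as absorbance at 620 nm. MIC99 taken as the lowest concentration giving complete growth inhibition.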

Staphylococcus aureus [3] = assay: Antibacterial activity against methicillin-resistant Staphylococcus aureus clinical isolate 30253CA SPA type 7 after 24 hrs by microbroth dilution method; format: functional; procedure, shortened: as §2
Pseudomonas aeruginosa [4] = assay: Antibiofilm activity against Pseudomonas aeruginosa PAO1 ATCC 47085 at 64 ug/ml after 24 hrs by crystal violet staining-based spectrophotometry; format: functional, organism-based
Procedure, shortened: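 PAO1 grown 2 h in LB at 37 °C with shaking, then diluted 1:1000 in 10% LB-PBS to 3 × 10⁵ CFU/mL and mixed with serially diluted compound. Biofilms grown on peg lids 24 h at 37 °C, static. Pegs washed, stained with 0.1% crystal violet for 15 min, dye eluted in 95% ethanol and read at 600 nm. Control was 10% LB-PBS.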

Staphylococcus aureus [5] = assay: Bactericidal activity against Staphylococcus aureus RN4220 ATCC 35556 in stationary-phase assessed as reduction in bacterial burden at 4 times MIC99 after 2 to 6 hrs by time-kill assay; format: functional, organism-based
Procedure, shortened: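 Overnight cultures washed and resuspended in PBS, then diluted 100-fold into LB (exponential-phase model) or into 1% PBS (stationary-phase model). Test agent added at 4× MIC99. Incubated at 37 °C with shaking at 200 rpm. CFU counted on LB agar at 0, 2, 4 and 6 h.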

[6] = Hemolytic activity in human RBC after 1 hr; format: ADME, cell-based, Erythrocyte; details: red blood cells
Procedure, shortened: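 Human red blood cells, stored at 4 °C, added to serially diluted compound and incubated 1 h at 37 °C without shaking. Plates centrifuged and supernatant absorbance read at 540 nm. Triton X-100 as positive control. HC50 is the concentration lysing 50% of cells.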

[7] = Selectivity index, ratio of CC50 for HEK293T/17 cells to MIC99 for Pseudomonas aeruginosa PAO1 ATCC 47085; format: toxicity, cell-based; details: human, read-out: Selectivity Index
Procedure, shortened: (§3)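 CC50: HEK293T/17 or A549 cells seeded at 10⁴ per well in DMEM with 10% FBS at 37 °C, 5% CO2. After 24 h, wells PBS-washed and serially diluted compound applied for 48 h, with viability read by MTS and CC50 taken by nonlinear regression. MIC99 by CLSI broth microdilution, overnight at 37 °C without shaking, from three independent tests. SI = CC50/MIC99.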

[8] = Selectivity index, ratio of CC50 for human A549 cells to MIC99 for Escherichia coli ANS1; procedure, shortened: as §3
[9] = Selectivity index, ratio of CC50 for human A549 cells to MIC99 for methicillin-resistant Staphylococcus aureus clinical isolate
[10] = Toxicity in adult L4/juvenile L1 stages of Caenorhabditis elegans N2 assessed as survival at 64 ug/ml incubated for 96 hrs measured every 12 hrs; format: organism-based; details: in vivo
Procedure, shortened: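 C. elegans N2 kept on NGM agar at 22 °C. Compound mixed into molten NGM agar at 64 μg/mL. L4 adults, L1 juveniles and synchronized eggs transferred onto test plates and held at 22 °C for 96 h. Death, development and egg production checked every 12 h.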

Caenorhabditis elegans [11] = assay: Toxicity in adult L4/juvenile L1 stages of Caenorhabditis elegans N2 assessed as effect on locomotion at 64 ug/ml incubated for 96 hrs measured every 12 hrs; format: organism-based; details: in vivo
Caenorhabditis elegans [12] = assay: Toxicity in adult L4/juvenile L1 stages of Caenorhabditis elegans N2 assessed as effect on egg production at 64 ug/ml incubated for 96 hrs measured every 12 hrs; format: organism-based; details: in vivo
Procedure, shortened: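 C. elegans N2 maintained on NGM agar at 22 °C. Compound mixed into molten NGM agar at 64 μg/mL. L4 adults, L1 juveniles and synchronized eggs transferred onto test plates and kept 96 h at 22 °C. Checked every 12 h for death, development and egg production. Gentamicin and […] as controls.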

Staphylococcus aureus [13] = assay: Antibacterial activity against Staphylococcus aureus RN4220 ATCC 35556 in exponential-phase assessed as cytoplasmic membrane depolarization at 1 to 4 times MIC99 by fluorescent probe DiSC3-5 based fluorophotometric analysis; format: functional, organism-based
Procedure, shortened: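 Log-phase cells (OD600 ~0.7) washed and resuspended to OD600 0.05 in 5 mM HEPES pH 7.2 with 5 mM glucose and 100 mM KCl. Loaded with 0.4 μM DiSC3-5 in the dark until fluorescence fell stably by about 90%. Compound added at 4× or 1× MIC99 and fluorescence recorded continuously at 25 °C (ex 622/em 670 nm). 2,4-Dinitrophenol as positive control. Three independent experiments.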

Pseudomonas aeruginosa [14] = assay: Antibacterial activity against Pseudomonas aeruginosa PAO1 ATCC 47085 assessed as increase in outer membrane permeability at 1 to 4 times MIC99 by fluorescent probe 1-N-phenylnaphthylamine based fluorescence assay; format: functional, organism-based
Procedure, shortened: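 PAO1 cells harvested at OD600 ~0.5, washed, and resuspended in 5 mM HEPES pH 7.2 with 10 μM NPN (final) and 10 mM sodium azide (final). Held 30 min at room temperature in the dark. Compound added at 4× or 1× MIC99 and NPN fluorescence recorded continuously (ex 350/em 420 nm). Gentamicin at 4× MIC99 as positive control. Three independent experiments.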

Staphylococcus aureus [15] = assay: Antibacterial activity against Staphylococcus aureus RN4220 ATCC 35556 in early exponential-phase assessed as numerous spherical double layered mesosome like structures at 2 times MIC99 after 30 to 60 mins by transmission electron microscopy; format: functional, organism-based
Procedure, shortened: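 Cells grown in LB to early exponential phase (OD600 ~0.4). Exposed to 2× MIC99 for 15–60 min, washed twice in phosphate buffer, fixed in 2.5% glutaraldehyde, then imaged by transmission electron microscopy.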

Pseudomonas aeruginosa [16] = assay: Potentiation of kanamycin-induced antibacterial activity against Pseudomonas aeruginosa PAO1 ATCC 47085 assessed as kanamycin MIC at 0.5 times MIC99 after 24 hrs by checkerboard assay (reference value: 64 ug/ml); format: functional; details: PAO1 ATCC 47085, 24 h
Procedure, shortened: (§4)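 Checkerboard assay: compound serially diluted along one axis of a 96-well plate and antibiotic along the other, in LB. Each well inoculated with 2 × 10⁴ CFU and incubated 24 h at 37 °C. ΣFIC = FIC A + FIC B, where each FIC is the combination MIC99 divided by the MIC99 of that drug alone.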

Staphylococcus aureus [17] = assay: Antibacterial activity against Staphylococcus aureus RN4220 ATCC 35556 at 0.5 times MIC99 after 24 hrs by checkerboard assay in presence of ampicillin; format: functional; procedure, shortened: as §4
Staphylococcus aureus [18] = assay: Antibacterial activity against Staphylococcus aureus RN4220 ATCC 35556 at 0.5 times MIC99 after 24 hrs by checkerboard assay in presence of norfloxacin; format: functional; procedure, shortened: as §4

Compound `Cl.Cl.S=C(NCCCNCCCCCNCCCNC(=S)NCC(c1ccccc1)c1ccccc1)NCC(c1ccccc1)c1ccccc1` has an MIC99 (Staphylococcus aureus [1]) of 2 µg/mL, an MIC99 (Escherichia coli) of 2 µg/mL and an MIC99 (Staphylococcus aureus [2]) of 1 µg/mL. The MIC99 (Staphylococcus aureus [3]) was 1 µg/mL, the Activity (Pseudomonas aeruginosa [4]) was “Active” and the Activity (Staphylococcus aureus [5]) was “Active”. The HC50 at 1 h [6] was 64 µg/mL, the selectivity ratio [7] was 4 and the “Selectivity Index” value [8] was 32. The “Selectivity Index” value [9] was 64, the survival at 96 h, 64 ug/ml [10] was 100% and the Activity (Caenorhabditis elegans [11]) was “Non-toxic”. The Activity (Caenorhabditis elegans [12]) was “Non-toxic”, the Activity (Staphylococcus aureus [13]) was “Active” and the Activity (Pseudomonas aeruginosa [14]) was “Active”. For the same compound, the Activity (Staphylococcus aureus [15]) was “Active”, the MIC99 (Pseudomonas aeruginosa [16]) was 8 µg/mL and the “fractional inhibitory concentration index (FICI)” value (Staphylococcus aureus [17]) was 0.75. For the same compound, the “fractional inhibitory concentration index (FICI)” value (Staphylococcus aureus [18]) was 0.75.
